Data taken from ChEMBL document CHEMBL1122567, “Conformationally restricted congeners of dopamine derived from octahydrobenzo[g]quinoline and octahydrobenzo[f]quinoline” (J Med Chem, 1984).
Active and inactive are the calls of the source. The rule behind the calls is not given here.

Assays:
Rattus norvegicus [1] = species on record: Rattus norvegicus; test: Compound was evaluated for inhibition of binding of [3H]spiroperidol to rat caudate tissue.; assay type: functional, organism-based
Felis catus [2] = test: Compound was evaluated for the inhibition of the cardioaccelerator nerve of the cat at a dose 4 umol/kg; assay type: functional
How it was run: (§1)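 Cats were anaesthetised with pentobarbital sodium (30 mg/kg) injected into the thoracic cavity. The right cardioaccelerator nerve was isolated and stimulated through bipolar platinum electrodes at 2 Hz, 2-ms pulses and supramaximal voltage, usually for 30 s. Arterial pressure was recorded from the right femoral artery, and heart rate by cardiotachometer. The highest dose tested was 4 µmol/kg, with n = 3.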

Rattus norvegicus [3] = species on record: Rattus norvegicus; test: Compound was evaluated for inhibition of binding of [3H]dopamine to rat caudate tissue.; assay type: functional, organism-based
Felis catus [4] = test: Compound was evaluated for the inhibition of the cardioaccelerator nerve of the cat; I - inactive at a dose 4 umol/kg (n = 3); assay type: functional, organism-based; how it was run: as §1
Felis catus [5] = test: Compound was evaluated for the inhibition of the cardioaccelerator nerve of the cat at a dose 4 umol/kg (n = 3); assay type: functional; how it was run: as §1

Row | SMILES | IC50 (Rattus norvegicus [1]) [nM] | ED50 (Felis catus [2]) [µmol/kg] | IC50 (Rattus norvegicus [3]) [nM] | ED50 (Felis catus [4]) | ED50 (Felis catus [5]) [µmol/kg]
1 | CCN1CCC[C@H]2c3cc(O)cc(O)c3CC[C@H]21 | 10000 | > 4 | 430 | – | –
2 | CCCN1CCC[C@H]2c3cc(O)cc(O)c3CC[C@H]21 | 11000 | > 4 | 1700 | – | –
3 | CCN1CCC[C@@H]2Cc3c(O)cc(O)cc3C[C@H]21 | 32000 | – | 440 | inactive | –
4 | CCCN1CCC[C@@H]2Cc3c(O)cc(O)cc3C[C@H]21 | 15000 | – | 370 | – | 1.74
5 | CCN1CCC[C@@H]2c3cc(O)cc(O)c3CC[C@H]21 | 2400 | – | 90 | – | 0.0021
6 | CCCN1CCC[C@@H]2c3cc(O)cc(O)c3CC[C@H]21 | 1000 | – | 40 | – | 0.0047
7 | Oc1cc(O)c2c(c1)[C@@H]1CCCN[C@@H]1CC2 | 113000 | – | 11100 | – | –
8 | CN1CCc2cccc3c2[C@H]1Cc1ccc(O)c(O)c1-3 [APOMORPHINE] | 1100 | – | – | – | 0.022
9 | Oc1cc(O)c2c(c1)C[C@H]1NCCC[C@@H]1C2 | 264000 | – | 12800 | inactive | –
10 | Oc1cc(O)c2c(c1)[C@@H]1CCCN[C@H]1CC2 | 25000 | – | 1000 | – | –
